ChEMBL document CHEMBL1138355, “Amine-guanidine switch: a promising approach to improve DNA binding and antiproliferative activities” (J Med Chem, 2007)
Active and inactive are the calls of the source. The rule behind the calls is not given here.

Tests used:
Caspase-3 (Homo sapiens) = target: T1, Caspase-3 (Homo sapiens) (UniProt P42574); assay: Increase in caspase 3 activation in human SKBR3 cells at 20 uM after 24 hrs; assay type: cell-based; conditions: SK-BR-3
T1 sequence (whole entry): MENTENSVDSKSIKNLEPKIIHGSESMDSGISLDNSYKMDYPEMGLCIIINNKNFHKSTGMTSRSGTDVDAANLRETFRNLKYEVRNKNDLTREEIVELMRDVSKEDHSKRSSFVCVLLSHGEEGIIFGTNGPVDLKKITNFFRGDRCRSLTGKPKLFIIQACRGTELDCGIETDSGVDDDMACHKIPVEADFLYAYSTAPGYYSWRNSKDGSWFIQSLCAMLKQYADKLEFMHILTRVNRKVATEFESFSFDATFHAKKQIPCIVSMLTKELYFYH
Procedure, shortened: (§1)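 SKBR3 cells seeded at 10^4 per well and exposed to compounds at 20 µM for 24 h. Controls run with and without 0.2% DMSO. Caspase-3/7 activity measured in homogeneous lysates with Caspase-Glo 3/7 reagent as luciferase luminescence.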

DNA [1] = assay: Binding affinity to calf […] DNA assessed as thermal stability in cacodylate buffer at 12 uM; assay type: nucleic-acid assay
Caspase-7 (Homo sapiens) = target: T2, Caspase-7 (Homo sapiens) (UniProt P55210); assay: Increase in caspase 7 activation in human SKBR3 cells at 20 uM after 24 hrs; assay type: cell-based; conditions: SK-BR-3; procedure, shortened: as §1
T2 sequence (whole entry): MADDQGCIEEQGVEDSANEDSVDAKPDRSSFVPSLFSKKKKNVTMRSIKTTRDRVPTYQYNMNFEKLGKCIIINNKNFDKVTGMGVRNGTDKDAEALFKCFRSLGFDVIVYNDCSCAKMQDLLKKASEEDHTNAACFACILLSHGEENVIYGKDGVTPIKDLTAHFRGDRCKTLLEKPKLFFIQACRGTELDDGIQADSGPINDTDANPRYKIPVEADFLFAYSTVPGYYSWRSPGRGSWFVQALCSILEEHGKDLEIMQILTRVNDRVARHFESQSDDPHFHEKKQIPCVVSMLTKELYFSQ

DNA [2] = assay: Binding affinity to calf […] DNA assessed as thermal stability in cacodylate buffer containing 0.1 M NaCl at 12 uM; assay type: nucleic-acid assay
SK-BR-3 = assay: Antiproliferative activity against human SKBR3 cells after 72 hrs; assay type: functional, cell-based; conditions: SK-BR-3, 72 h
Procedure, shortened: (§2)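 Cells grown in DMEM with 10% calf serum and 1 mM pyruvate, seeded at 5000 cells/well, left 24 h, then given increasing concentrations from DMSO stock in triplicate (DMSO-only controls) for 72 h. CellTiter 96 aqueous one-solution reagent added for 3 h at 37 °C, A540 read. IC50 taken as the concentration halving cell number versus controls, from triplicate means.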

DNA [3] = assay: Binding affinity to calf thymus DNA assessed as thermal stability in BPE buffer at 2 uM; assay type: nucleic-acid assay; conditions: Bos taurus
PC-3 = assay: Antiproliferative activity against human PC3 cells after 72 hrs; assay type: functional, cell-based; conditions: PC-3, 72 h
LNCaP = assay: Antiproliferative activity against human LnCAP cells after 72 hrs; assay type: functional, cell-based
T47D = assay: Antiproliferative activity against human T47D cells after 72 hrs; assay type: functional, cell-based; procedure, shortened: as §2
HT-29 = assay: Antiproliferative activity against human HT29 cells after 72 hrs; assay type: functional, cell-based; conditions: HT-29, 72 h; procedure, shortened: as §2
BT-474 [4] = assay: Antiproliferative activity against human BT474 cells after 72 hrs; assay type: functional, cell-based; conditions: BT-474, 72 h
BT-474 [5] = assay: Antitumor activity against human BT474 cells xenografted gamma C null NOG/SCID mouse assessed as reduction in tumor volume at 20 mg/kg, ip after 44 days; assay type: functional; parameters: scale not given: the % may be the effect or the level left; conditions: route intraperitoneal
Procedure, shortened: (§3)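 5 × 10^6 BT474 cells in Matrigel injected subcutaneously into the mammary gland of NOG/SCID mice. Once xenografts were established (10–15 days), mice got intraperitoneal doses in 0.9% NaCl every 3 days; controls got vehicle on the same schedule. Tumours measured by caliper, volume = 0.52(length × width²), five mice per group, percent volume change at day 44.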

BT-474 [6] = assay: Antitumor activity against human BT474 cells xenografted in gamma C null NOG/SCID mouse assessed as reduction in tumor volume at 60 mg/kg, ip after 44 days; assay type: functional; parameters: scale not given: the % may be the effect or the level left; conditions: route intraperitoneal; procedure, shortened: as §3

| SMILES | Activity (Caspase-3 (Homo sapiens)) | ΔTm (DNA [1]) [°C] | Activity (Caspase-7 (Homo sapiens)) | ΔTm (DNA [2]) [°C] | IC50 (SK-BR-3) [µM] | ΔTm (DNA [3]) [°C] | IC50 (PC-3) [µM] | IC50 (LNCaP) [µM] | IC50 (T47D) [µM] | IC50 (HT-29) [µM] | IC50 (BT-474 [4]) [µM] | Activity (BT-474 [5]) [%] | Activity (BT-474 [6]) [%] | Tm (DNA [3]) [°C] |
| --- | --- | --- | --- | --- | --- | --- | --- | --- | --- | --- | --- | --- | --- | --- |
| NCc1ccc2c(c1)Cc1ccccc1-2 | inactive | 0.1 | inactive | 0 | > 40 | 1 |  |  |  |  |  |  |  |  |
| NCCCCNCc1c2ccccc2cc2ccccc12 |  | 26 |  | 8 | 3.3 | 13.1 |  |  |  |  |  |  |  |  |
| N=C(N)NCc1cccs1 |  | 0 |  | 0 | > 40 | 0.1 | > 100 | 64.6 | 85.1 | > 100 | 95.5 |  |  |  |
| N=C(N)NCc1ccccc1 | inactive | 0.1 | inactive | 0 | > 40 | 0.1 | > 100 | 43.7 | 83.2 | > 100 | 47.9 |  |  |  |
| NCCCCNCc1ccc2ccc3cccc4ccc1c2c34 |  | 32.1 |  | 10 | 4.2 | 20.2 |  |  |  |  |  |  |  |  |
| NCc1ccc2ccc3cccc4ccc1c2c34 |  | 15 |  | 3 | 12 | 5 |  |  |  |  |  |  |  |  |
| N=C(N)NCCCCNCc1c2ccccc2cc2ccccc12 |  | 28.1 |  | 9 | 2.3 | 15.1 | 13.8 | 28.2 | 30.9 | 79.4 | 14.5 |  |  |  |
| N=C(N)NCCCCNCc1ccc2ccc3cccc4ccc1c2c34 | Active | 34.2 | Active | 12 | 1.9 |  | 7.9 | 9.3 | 2.2 | 30.9 | 16.2 | 32 | 73 | > 100 |
| CCBr |  | 21 |  | 5 |  | 8.1 |  |  |  |  |  |  |  |  |
| NCc1ccccc1 [BENZYLAMINE] | inactive | 0.1 | inactive | 0 | > 40 | 0 |  |  |  |  |  |  |  |  |
| N=C(N)NCc1ccc2c(c1)Cc1ccccc1-2 |  | 1 |  | 0 | 15.7 | 0 | 24 | 27.5 | 6.9 | 32.4 | 19.1 |  |  |  |
| N=C(N)NCc1c2ccccc2cc2ccccc12 | Active | 15 | Active | 4 | 1.9 | 6.1 | 10 | 3.5 | 29.5 | > 100 | 19.1 |  |  |  |
| NCc1cccs1 |  | 0 |  | 0 | > 40 | 0.1 |  |  |  |  |  |  |  |  |
| N=C(N)NCc1ccc2ccc3cccc4ccc1c2c34 |  | 19 |  | 6 | 11 | 8.1 | 43.7 | 93.3 | 43.7 | 39.8 | 33.9 |  |  |  |
| CN1CCN(c2ccc3[nH]c(-c4ccc5[nH]c(-c6ccc(O)cc6)nc5c4)nc3c2)CC1 |  | 25.1 |  | 12 |  | 9 |  |  |  |  |  |  |  |  |
| N=C(N)NCCCCCCNCc1ccc2ccc3cccc4ccc1c2c34 |  | 34.1 |  | 12 | 4.8 |  |  |  | 2.2 |  | 29.2 |  |  | > 100 |
| N=C(N)NCCCNCCCCNCCCNCc1ccc2ccc3cccc4ccc1c2c34 | inactive | 39.1 | inactive | 16 | 25.3 |  |  |  | 8 |  | 34.6 |  |  | > 100 |
| NCc1c2ccccc2cc2ccccc12 | inactive | 9 | inactive | 1 | 25.5 | 3 |  |  |  |  |  |  |  |  |
